{
  "source": "PubChem BioAssay AID624006",
  "about": "(Broad Institute, 2012)",
  "note": "“And” between values parts separate entries of the source, which are not always exact repeats. Identical values can stand only once.",
  "data": [
    {"tested_on": "Candida albicans CaCi-2 growth, Alamar Blue fluorescence, 48 h", "test": "single-agent growth inhibition of fluconazole-resistant C. albicans, dose response, CaCi-2 strain, Alamar Blue, dry powder, set 4 (AID 624006)", "outline": "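System: Candida albicans CaCi-2, a fluconazole-resistant isolate, whole cells / Amount: inoculum A600 0.00015 / Medium: RPMI 1640 with MOPS buffer, uridine and glucose / Incubation: 48 h static compound exposure at 37 °C, then 2 h Alamar Blue / Signal: Alamar Blue fluorescence / Control set: amphotericin 10 µM final as positive control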", "values": [
      {"smiles": "CCOC(=O)N1C(=O)C2(CCCCC2)N(c2ccc(Cl)cc2)C1=S", "AC50": "65.7 nM"},
      {"smiles": "CCOC(=O)N1C(=O)C2(CCCCC2)N(c2ccc(C#N)cc2)C1=S", "AC50": "88.9 nM"},
      {"smiles": "CCOC(=O)N1C(=O)C2(CCCCC2)N(c2ccc(C)cc2)C1=S", "AC50": "223 nM and 253 nM"},
      {"smiles": "CCOC(=O)N1C(=O)C2(CCCCC2)N(c2cccc(C)c2)C1=S", "AC50": "194 nM"},
      {"smiles": "CCOC(=O)N1C(=O)C2(CCCCC2)N(c2ccccc2)C1=S", "AC50": "202 nM"},
      {"smiles": "CCOC(=O)N1C(=O)C2(CCCCC2)N(c2ccc(F)cc2)C1=S", "AC50": "39.9 nM"},
      {"smiles": "CC1/C=C/C=C\\C=C\\C=C\\C=C\\C=C\\C=C\\C(O[C@H]2OC(C)C(O)C(N)C2O)CC2OC(O)(CC(O)CC(O)C(O)CCC(O)CC(O)CC(=O)OC(C)C(C)C1O)CC(O)C2C(=O)O", "note": "(some centres not stated)", "AC50": "64.5 nM"}
    ]}
  ]
}
